Statin myotox sup: suppressors of simvastatin-induced myotoxicity in C2C12 myotubes. ATP luminescence, 48 h; scaled: DMSO 0, geranylgeraniol control 100. rescue of ATP level, % at 7.49 µM. 0.78% of 330,000 active. AID 602340;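 active means mean ATP rescue above about 67%, or every replicate alone reaching that limit, limit read from the data, passing the limit was not always enough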;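 further: myotubes were challenged with 10 µM simvastatin during compound exposure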
FN deposit inh: fibronectin deposition inhibition; inhibition, % at 12.6 µM; AH1F fibroblasts, Alexa488-fibronectin deposition fluorescence, overnight; 0.086% of 350,000 active;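 active means mean inhibition across replicates of 30% or more, regardless of how many single replicates reach that level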;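 further: positive control wells lacked labelled fibronectin entirely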
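material = AH1F fibroblast monolayer depositing Alexa488-labelled fibronectin into matrix | amount = 10000 AH1F cells/well | buffer or medium = DMEM plus 2% serum, read in PBS | incubation = 1 h cell adhesion before compound, then overnight fibronectin incubation | detection = fluorescence at 485 nm excitation, 525 nm emission | evaluation = percent inhibition as loss of matrix-bound fibronectin fluorescence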
FGF22 binding: shifts melting point of recombinant human FGF22; activity (Tm shift, normalised), % at 9.99 µM; Q9HCT0; AID 651658; 1.5% of 340,000 active; recombinant FGF22 thermal shift, SYPRO orange fluorescence; percent of sucrose octasulfate shift, DMSO zero;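 active means mean Tm shift, scaled 0 neutral to 100 positive control, at about 1.3% or above, every replicate too, limit read from the data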
Target sequence (Q9HCT0 whole entry, looked up): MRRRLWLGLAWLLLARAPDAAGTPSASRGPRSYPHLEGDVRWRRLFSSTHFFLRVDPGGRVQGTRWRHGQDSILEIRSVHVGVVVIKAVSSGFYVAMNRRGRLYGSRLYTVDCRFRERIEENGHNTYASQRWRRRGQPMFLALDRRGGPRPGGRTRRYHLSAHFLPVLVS
E-sel inducer: induces E-selectin expression in human endothelial cells; AID 686992; P16581; activation, % at 7.58 µM; HUVEC E-selectin immunofluorescence imaging; normalized: neutral wells 0, TNF-alpha wells 100; 0.37% of 260,000 active;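 active means mean E-selectin-positive cell signal at least 10% of the positive control, reached in at least 60% of replicates, without over 20% cell loss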
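Test system: HUVEC; input: 3,000 HUVEC/well; measured by: immunofluorescence imaging; read-out: % PE-positive cells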
SIRT5 block: sirtuin-5 (human) deacylase inhibition | Q9NXA8 | 1.1% of 330,000 active | Purified SirT5, succinyl-peptide AMC, trypsin-coupled fluorescence | inhibition, % at 15 µM; in the data active means inhibition above about 15%
Target sequence (Q9NXA8 whole entry, looked up): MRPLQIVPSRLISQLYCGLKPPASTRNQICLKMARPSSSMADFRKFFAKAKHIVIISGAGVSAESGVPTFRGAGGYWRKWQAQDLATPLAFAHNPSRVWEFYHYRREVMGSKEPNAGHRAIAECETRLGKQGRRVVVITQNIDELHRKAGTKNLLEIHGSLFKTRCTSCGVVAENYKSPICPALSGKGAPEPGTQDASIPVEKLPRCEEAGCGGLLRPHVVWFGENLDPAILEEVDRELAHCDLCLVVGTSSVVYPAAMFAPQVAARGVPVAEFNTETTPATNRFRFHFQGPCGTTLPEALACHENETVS
Ecoli rRNA inh: inhibits bacterial ribosomal RNA function over humanized ribosomes; E. coli WT GFP vs humanized-ribosome RFP mutants, fluorescence, 24 h; active compounds read low; DMSO median 0, no signal -100; GFP signal change (wild-type ribosome), % (test concentration not listed); 1.6% of 350,000 active; AID 720706;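 active means significant combined selectivity score with lowered wild-type GFP, culture density cut under 30%, mutant RFP and density less affected; inactive means any of these conditions unmet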
The depositor's hits bear a star; . = not tested or not shown. This is a sample that favours compounds with a hit; in the whole collection about 4% have one here.

SMILES	Statin myotox sup	FN deposit inh	FGF22 binding	E-sel inducer	SIRT5 block	Ecoli rRNA inh
C/C(=N\NC(=O)C1CC1c1ccccc1)c1cccc([N+](=O)[O-])c1 (centres undefined)	-20	.	.	.	.	.
C[C@H]1CN([C@@H](C)CO)C(=O)c2cc(C#CCN(C)C)cnc2O[C@@H]1CN(C)C(=O)Cc1cccnc1	-3	-4	0	-2	-6	6
CCCn1c2ccc(C)cc2c2nnc(SCCN3CCOCC3)nc21	-46	18	0	.	0	-20
COc1ccc(CN(C)C[C@@H]2Oc3c(NC(=O)Nc4ccc(F)cc4)cccc3C(=O)N([C@@H](C)CO)C[C@H]2C)cc1	-30	.	0	261*	-3	-4
C[C@@H]1CN([C@H](C)CO)C(=O)c2cc(NC(=O)NC3CCCCC3)ccc2O[C@@H](C)CCCCO[C@@H]1CN(C)Cc1ccc(Cl)c(Cl)c1	65	-5	-1	0	24*	0
O=C(COC(=O)C1CC(=O)N(Cc2ccccc2)C1)Nc1cccc([N+](=O)[O-])c1 (centres undefined)	-7	0	0	0	-7	-5
CC1(C)C(=O)N(c2ccccc2Cl)C(=O)c2ccccc21	43	-3	0	1	.	-3
COc1ccccc1NC(=O)C(C)OC(=O)C1CC(=O)N(c2ccc3c(c2)OCCO3)C1 (centres undefined)	8	-1	0	107*	-1	-8
COc1ccccc1NC(=O)Cn1cc(C(=O)c2ccco2)c2ccccc21	2	10	0	5	-1	-26*
Cc1ccc(C(=O)OCC(=O)NCc2ccco2)s1	.	-2	44*	.	-5	10
O=C(O)CCCN1C(=O)c2ccc(C(=O)c3cccc([N+](=O)[O-])c3)cc2C1=O	5	8	43*	0	0	8
O=C(COC(=O)C1CCC(=O)N1)Nc1ccccc1Br (centres undefined)	10	-3	43*	2	-7	0
COc1cccc(Cl)c1NC(=O)N1CCN(c2cc(C)nc3ccccc23)CC1	-3	5	.	0	-2	-16
Cn1c(=O)c2c(nc(N3CCc4ccccc4C3)n2C)n(C)c1=O	5	-20	0	0	-1	-22*
CN(C)S(=O)(=O)c1ccc(C(=O)NCCS(=O)(=O)N2CCN(c3ccc(F)cc3)CC2)cc1	10	1	0	.	-3	5
COc1ccc(C2NC(=S)NC3=C2CCc2cc(OC)ccc23)cc1 (centres undefined)	90*	-13	.	.	.	.
Cc1noc(C)c1NC(=O)N(C)C[C@H]1OCCCC[C@H](C)Oc2ccc(NC(=O)Nc3ccc(F)cc3)cc2C(=O)N([C@@H](C)CO)C[C@@H]1C	.	1	-1	0	-2	-4
CCC(=O)Nc1ccc2c(c1)OC[C@H](C)N(Cc1ccccn1)C[C@@H](C)[C@H](OC)CN(C)C2=O	3	-2	0	0	-1	0
COc1cccc(C(=O)N(C)c2nnc(-c3ccncc3)s2)c1	82*	.	.	.	.	.
COc1ccc(S(=O)(=O)N(C)C[C@H]2Oc3c(NS(=O)(=O)c4ccc(Cl)cc4)cccc3C(=O)N([C@@H](C)CO)C[C@@H]2C)cc1	-4	-9	0	0	.	-2
COc1ccccc1NC(=O)COc1ccc(CO)cc1Cl	75*	.	.	.	.	.
CC(C)(C)C(O)CN1CCCC1 (centres undefined)	-4	4	44*	.	1	17
Cc1ccc(-c2ccccc2[C@@H]2C[C@H]3CN(C)C(=O)[C@]34CCCN24)o1	103*	1	0	.	.	12
CN(C)C(=O)C[C@@H]1CC[C@H]2[C@H](COc3ccc(NC(=O)C4CCOCC4)cc3C(=O)N2C)O1	3	-5	0	2	3	1
C[C@H](CO)N1C[C@H](C)[C@H](CN(C)Cc2ccccc2)Oc2ccc(NC(=O)Nc3ccccc3)cc2C1=O	-43	3	0	1	2	0
SMILES	Statin myotox sup	FN deposit inh	FGF22 binding	E-sel inducer	SIRT5 block	Ecoli rRNA inh
CCCNC(=O)Cn1c(-c2ccc(F)cc2)cc(C(=O)OCC)c1C	.	8	43*	.	0	6
CC(=O)Nc1ccc(C=NNc2ccc([N+](=O)[O-])cc2S(=O)(=O)Nc2ccccc2C(=O)O)cc1	-1	-13	0	.	26*	-6
COc1cc(OC)cc(-c2nc3nc(C)c(CCC(=O)NCC(OC)OC)c(C)n3n2)c1	.	-9	0	.	1	12
COC(=O)c1ccccc1NC(=O)N1c2ccccc2CC1C (centres undefined)	6	0	.	.	-3	-34
O=[N+]([O-])c1cccc(N=NNc2cccc([N+](=O)[O-])c2)c1	.	8	0	-1	-1	-27*
COc1ccc(NS(=O)(=O)c2cc(NC(=O)c3cnccn3)ccc2OC)cc1Br	-2	7	0	0	3	-31*
COc1ccc(NC(=O)Nc2cccc3c2O[C@@H](CN(C)C(=O)NC2CCCCC2)[C@@H](C)CN([C@H](C)CO)C3=O)cc1	-28	1	0	38*	3	-4
CC1CCN(C(=O)COC(=O)c2cc3ccccc3oc2=O)CC1	5	10	44*	0	.	16
COc1ccc(CNC(=O)CN(C(=O)c2csnn2)c2cccc3c2CCCC3)cc1	73*	3	0	0	-2	4
O=C(O)c1cccc(N2C(=O)c3ccc(Oc4ccc(Cl)cc4)cc3C2=O)c1	.	-8	0	.	4	-36*
O=C1CCC[C@@H]2Cc3nc4cc5c(cc4cc3[C@@H]3CCN1[C@H]23)OCO5	80*	6	0	0	-2	10
CC(C)(C)NC(=O)NC(=O)CN1CCCCC1	.	-13	43*	-1	-3	6
CCC(=O)N[C@@H]1CC[C@@H](CCn2cc(-c3cccc(OC)c3)nn2)O[C@@H]1CO	-4	.	0	2	-1	2
CC(C)NC(=O)N(C)C[C@@H]1Oc2cc(-c3ccncc3)ccc2S(=O)(=O)N([C@H](C)CO)C[C@@H]1C	6	0	0	0	1	-2
COc1ccc(CNC(=O)C[C@H]2C[C@H]3c4cc(NC(=O)C5CCC5)ccc4O[C@H]3[C@@H](CO)O2)cc1	0	0	0	0	-3	-1
O=C(C[C@H]1CC[C@@H]2[C@H](COC[C@@H](O)CN2C(=O)Nc2ccc(F)cc2)O1)NCCc1ccncc1	-4	-14	0	0	-4	-3
Cc1nn(-c2ccccc2)nc1C(=O)Nc1nnc(C(F)(F)F)s1	-22	0	1	6	2	-32*
Cc1ccc(-c2ccc(SCC(=O)N3CCN(c4ccccc4)CC3)nn2)cc1	.	-1	.	.	.	.
CC(C)NC(=O)N(C)C[C@H]1Oc2ccc(NC(=O)C3CCCCC3)cc2CC(=O)N([C@@H](C)CO)C[C@H]1C	3	.	0	0	-2	1

Screening data from PubChem BioAssay.
